Test results published in ChEMBL document CHEMBL1140161, “Structure-activity relationships in 1,4-benzodioxan-related compounds. 9. From 1,4-benzodioxane to 1,4-dioxane ring as a promising template of novel alpha1D-adrenoreceptor antagonists, 5-HT1A full agonists, and cytotoxic agents” (J Med Chem, 2008).
Activity calls are given as the source filed them. No cut-off for these calls is given here.

Tests used:
[1] = molecular target: T1, Alpha-1A adrenergic receptor (Homo sapiens, UniProt P35348); assay: Displacement of [3H]prazosin from human cloned alpha1A adrenoceptor expressed in CHO cells; assay type: cell-based
T1 sequence (P35348 whole entry): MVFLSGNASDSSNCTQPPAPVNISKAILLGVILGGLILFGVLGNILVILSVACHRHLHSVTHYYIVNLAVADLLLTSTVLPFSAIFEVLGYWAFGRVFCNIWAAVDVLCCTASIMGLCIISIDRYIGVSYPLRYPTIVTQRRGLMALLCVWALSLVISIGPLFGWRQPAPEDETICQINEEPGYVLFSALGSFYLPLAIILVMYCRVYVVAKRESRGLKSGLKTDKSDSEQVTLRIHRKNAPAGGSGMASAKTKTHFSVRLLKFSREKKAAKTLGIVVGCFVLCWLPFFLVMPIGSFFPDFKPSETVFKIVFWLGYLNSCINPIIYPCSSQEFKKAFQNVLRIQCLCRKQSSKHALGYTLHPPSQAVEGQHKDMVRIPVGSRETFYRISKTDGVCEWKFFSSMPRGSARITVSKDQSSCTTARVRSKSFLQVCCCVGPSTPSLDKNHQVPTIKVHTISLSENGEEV
Method in brief: (§1)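 [3H]prazosin binding to cloned human α1-adrenoceptor subtypes expressed in CHO cell membranes. Affinity reported as pKi for each subtype.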

[2] = molecular target: T2, Alpha-1B adrenergic receptor (Homo sapiens, UniProt P35368); assay: Displacement of [3H]prazosin from human cloned Alpha-1B adrenoceptor expressed in CHO cells; assay type: cell-based; method in brief: as §1
T2 sequence (P35368 whole entry): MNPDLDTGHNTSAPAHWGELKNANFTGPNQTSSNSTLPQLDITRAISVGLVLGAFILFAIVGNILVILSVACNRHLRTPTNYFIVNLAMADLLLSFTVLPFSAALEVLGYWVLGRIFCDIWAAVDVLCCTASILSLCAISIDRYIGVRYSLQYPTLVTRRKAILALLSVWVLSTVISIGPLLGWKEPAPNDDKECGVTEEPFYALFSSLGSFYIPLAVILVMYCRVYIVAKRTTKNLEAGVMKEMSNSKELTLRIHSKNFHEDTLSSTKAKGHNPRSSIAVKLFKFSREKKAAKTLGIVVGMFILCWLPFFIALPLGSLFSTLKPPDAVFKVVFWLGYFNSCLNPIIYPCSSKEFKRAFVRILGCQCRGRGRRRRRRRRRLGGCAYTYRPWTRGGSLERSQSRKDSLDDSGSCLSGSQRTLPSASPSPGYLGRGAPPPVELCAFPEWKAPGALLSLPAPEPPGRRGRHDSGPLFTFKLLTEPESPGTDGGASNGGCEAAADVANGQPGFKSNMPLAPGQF

[3] = molecular target: T3, Alpha-1D adrenergic receptor (Homo sapiens, UniProt P25100); assay: Displacement of [3H]prazosin from human cloned alpha1D adrenoceptor expressed in CHO cells; assay type: cell-based; method in brief: as §1
T3 sequence (P25100 whole entry): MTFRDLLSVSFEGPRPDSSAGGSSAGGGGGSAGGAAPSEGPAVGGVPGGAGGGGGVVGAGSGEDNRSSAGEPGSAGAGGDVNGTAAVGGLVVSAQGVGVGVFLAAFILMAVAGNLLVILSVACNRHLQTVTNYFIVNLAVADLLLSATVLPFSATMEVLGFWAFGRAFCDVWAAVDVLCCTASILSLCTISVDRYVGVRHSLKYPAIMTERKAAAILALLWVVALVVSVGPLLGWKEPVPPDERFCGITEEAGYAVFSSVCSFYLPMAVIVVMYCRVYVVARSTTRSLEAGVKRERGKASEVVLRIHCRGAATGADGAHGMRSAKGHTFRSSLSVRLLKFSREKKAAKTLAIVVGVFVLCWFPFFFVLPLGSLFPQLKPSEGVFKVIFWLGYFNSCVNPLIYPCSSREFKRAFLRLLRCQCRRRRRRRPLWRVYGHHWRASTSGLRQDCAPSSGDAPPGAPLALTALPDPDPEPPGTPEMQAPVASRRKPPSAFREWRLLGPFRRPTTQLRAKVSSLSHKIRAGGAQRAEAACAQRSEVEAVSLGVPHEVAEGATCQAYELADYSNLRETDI

[4] = molecular target: T4, Alpha-1A adrenergic receptor (Rattus norvegicus) (UniProt P43140); assay: Antagonist activity at alpha1A adrenoceptor in Wistar rat prostatic vas deferens assessed as inhibition of (-)-noradrenaline-induced contraction after 30 mins; assay type: functional, tissue-based
T4 sequence (whole entry): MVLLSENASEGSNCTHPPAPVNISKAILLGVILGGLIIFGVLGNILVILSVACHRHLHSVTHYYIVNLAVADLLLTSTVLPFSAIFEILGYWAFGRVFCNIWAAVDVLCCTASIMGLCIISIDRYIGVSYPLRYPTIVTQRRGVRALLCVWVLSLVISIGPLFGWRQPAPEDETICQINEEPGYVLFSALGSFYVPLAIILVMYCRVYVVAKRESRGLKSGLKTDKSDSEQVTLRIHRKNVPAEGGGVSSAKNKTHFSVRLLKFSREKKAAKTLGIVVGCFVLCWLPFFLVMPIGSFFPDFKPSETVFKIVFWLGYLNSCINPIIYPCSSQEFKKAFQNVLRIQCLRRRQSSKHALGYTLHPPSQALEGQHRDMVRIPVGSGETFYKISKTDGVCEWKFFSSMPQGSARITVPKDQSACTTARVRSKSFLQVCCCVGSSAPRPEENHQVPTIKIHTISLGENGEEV

[5] = molecular target: T5, Alpha-1B adrenergic receptor (Rattus norvegicus) (UniProt P15823); assay: Antagonist activity at alpha1B adrenoceptor in Wistar rat spleen assessed as inhibition of (-)-phenylephrine-induced contraction after 30 mins; assay type: functional, tissue-based
T5 sequence (whole entry): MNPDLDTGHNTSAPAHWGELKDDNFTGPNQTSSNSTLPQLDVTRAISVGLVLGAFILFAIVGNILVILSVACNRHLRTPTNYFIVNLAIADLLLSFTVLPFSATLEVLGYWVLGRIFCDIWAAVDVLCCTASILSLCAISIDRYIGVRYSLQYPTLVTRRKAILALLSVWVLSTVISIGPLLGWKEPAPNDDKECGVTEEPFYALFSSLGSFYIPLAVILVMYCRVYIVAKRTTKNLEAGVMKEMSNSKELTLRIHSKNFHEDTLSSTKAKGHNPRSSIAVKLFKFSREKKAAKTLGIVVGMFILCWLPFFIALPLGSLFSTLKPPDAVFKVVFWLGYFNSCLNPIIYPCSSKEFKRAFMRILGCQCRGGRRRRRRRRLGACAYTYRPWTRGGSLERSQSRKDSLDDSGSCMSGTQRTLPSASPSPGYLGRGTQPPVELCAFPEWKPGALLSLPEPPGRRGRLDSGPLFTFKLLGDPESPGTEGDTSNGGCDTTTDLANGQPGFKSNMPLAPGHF

PC-3 = assay: Cytotoxicity against human PC3 cells after 48 hrs by SRB assay; assay type: functional; details: for GI50 / TGI / CC50: PC-3, 48 h; for CC50: read-out: LC50 (the source's name)
Method in brief: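 PC-3 human prostate cancer cells. Growth measured by sulforhodamine B staining following the NCI protocol. […] Values are means of quadruplicate determinations ± standard error (n = 5).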

| SMILES | Ki [1] [µM] | Ki [2] [µM] | Ki [3] [µM] | pKb [4] | pKb [5] | GI50 (PC-3) [µM] | TGI (PC-3) [µM] | CC50 (PC-3) [µM] | Activity (PC-3) |
| --- | --- | --- | --- | --- | --- | --- | --- | --- | --- |
| COc1ccccc1OCCNC[C@@H]1COC(c2ccccc2)(c2ccccc2)CO1 | 0.0741 | 0.0741 | 0.102 | 6.37 | 6.81 | 7.8 | 16.1 | 35.8 | – |
| COc1cccc(OC)c1OCCNC[C@@H]1COC(c2ccccc2)(c2ccccc2)CO1 | 0.0891 | 0.126 | 0.17 | 6.08 | 5.74 | 19.9 | 31.6 | 40 | – |
| c1ccc(OCCNC[C@@H]2COCC(c3ccccc3)(c3ccccc3)O2)cc1 | 0.17 | 0.12 | 0.00363 | 6.93 | 7.84 | 1 | 3.9 | 6.2 | – |
| COc1ccccc1OCCNC[C@@H]1COCC(c2ccccc2)(c2ccccc2)O1 | 0.0275 | 0.0562 | 0.00115 | 6.65 | 6.86 | 6.3 | 15.4 | 35.1 | – |
| COc1cccc(OC)c1OCCNC[C@@H]1COCC(c2ccccc2)(c2ccccc2)O1 | 0.339 | 0.324 | 0.0661 | 6.71 | 6.24 | 25.1 | 31.6 | 35 | – |
| c1ccc(OCCNC[C@@H]2COC(c3ccccc3)(c3ccccc3)CO2)cc1 | 0.224 | 0.141 | 0.126 | 6.15 | 6.28 | 9.9 | 19.4 | 45.2 | – |
| c1ccc(OCCNC[C@@H]2CO[C@H](c3ccccc3)CO2)cc1 (relative stereo) | > 1 | > 1 | 0.355 | 6.89 | 6.68 | 190 | 239 | > 300 | – |
| COc1ccccc1OCCNC[C@@H]1COC[C@H](c2ccccc2)O1 (relative stereo) | 0.2 | 0.269 | 0.0437 | 6.57 | 7.4 | 79 | 158 | 251 | – |
| c1ccc(OCCNC[C@@H]2COC[C@@H](c3ccccc3)O2)cc1 (relative stereo) | 0.407 | > 1 | 0.155 | 7.21 | 6.88 | 158 | 223 | > 300 | – |
| COc1cccc(OC)c1OCCNC[C@@H]1CO[C@H](c2ccccc2)CO1 (relative stereo) | > 1 | > 1 | > 1 | 5.96 | 6.7 | 199 | 251 | > 300 | – |
| c1ccc(OCCNC[C@@H]2COC[C@H](c3ccccc3)O2)cc1 (relative stereo) | > 1 | > 1 | 0.0724 | 6.72 | 7.12 | 158 | 223 | 281 | – |
| COc1ccccc1OCCNC[C@@H]1COC[C@@H](c2ccccc2)O1 (relative stereo) | 0.0871 | 0.302 | 0.0316 | 7.22 | 7.96 | 199 | 251 | > 300 | – |
| COc1cccc(OC)c1OCCNC[C@@H]1COC[C@@H](c2ccccc2)O1 (relative stereo) | > 1 | > 1 | > 1 | 5.8 | 5.75 | 112 | 199 | 288 | – |
| COc1cccc(OC)c1OCCNC[C@@H]1COC[C@H](c2ccccc2)O1 (relative stereo) | 0.468 | > 1 | > 1 | 6.42 | 5.84 | 79.4 | 178 | 282 | – |
| COc1cccc(OC)c1OCCNC[C@@H]1CO[C@@H](c2ccccc2)CO1 (relative stereo) | 0.513 | > 1 | > 1 | 7.21 | 7.02 | 29 | – | – | inactive |
| COc1ccccc1OCCNC[C@@H]1CO[C@@H](c2ccccc2)CO1 (relative stereo) | 0.158 | 0.282 | 0.0977 | 7.1 | 7.44 | 30.1 | – | – | inactive |
| COc1ccccc1OCCNC[C@@H]1CO[C@H](c2ccccc2)CO1 (relative stereo) | 0.437 | 0.263 | 0.0162 | 6.47 | 6.89 | 199 | 251 | > 300 | – |
| c1ccc(OCCNC[C@@H]2CO[C@@H](c3ccccc3)CO2)cc1 (relative stereo) | 0.537 | > 1 | > 1 | 7 | 6.97 | 177 | 252 | > 300 | – |
